In brackets after ≈: the same amount, converted by molar mass. Structures can show the parent of a compound that is named as a salt.
How the values were obtained:
[1] = Cytotoxicity against BC cells by colorimetric method; assay type: cell-based; conditions: Homo sapiens
In short: (§1)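 KB and BC cells were tested by the colorimetric method of Skehan and co-workers, with ellipticine as the reference compound.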

[2] = tested on: KB; test: Cytotoxicity against KB cells by colorimetric method; assay type: cell-based; conditions: Homo sapiens; in short: as §1
[3] = tested on: Candida albicans; test: Antifungal activity against Candida albicans by colorimetric method; assay type: functional, organism-based
[4] = tested on: Plasmodium falciparum; test: Antimalarial activity against multidrug-resistant Plasmodium falciparum K1 by micro culture radioisotope technique; assay type: functional, organism-based
[5] = tested on: Mycobacterium tuberculosis; test: Antimycobacterial activity against Mycobacterium tuberculosis H37Ra by microplate Alamar Blue assay; assay type: functional
In short: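 M. tuberculosis H37Ra grown in Middlebrook 7H9 broth; growth read colorimetrically with Alamar Blue in microplates and reported as MIC; isoniazid and kanamycin sulfate included as reference drugs.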

[6] = target: T1, Prostaglandin G/H synthase 2 (Homo sapiens, UniProt P35354); test: Inhibition of COX2 by radioimmunoassay method
T1 sequence (P35354 whole entry): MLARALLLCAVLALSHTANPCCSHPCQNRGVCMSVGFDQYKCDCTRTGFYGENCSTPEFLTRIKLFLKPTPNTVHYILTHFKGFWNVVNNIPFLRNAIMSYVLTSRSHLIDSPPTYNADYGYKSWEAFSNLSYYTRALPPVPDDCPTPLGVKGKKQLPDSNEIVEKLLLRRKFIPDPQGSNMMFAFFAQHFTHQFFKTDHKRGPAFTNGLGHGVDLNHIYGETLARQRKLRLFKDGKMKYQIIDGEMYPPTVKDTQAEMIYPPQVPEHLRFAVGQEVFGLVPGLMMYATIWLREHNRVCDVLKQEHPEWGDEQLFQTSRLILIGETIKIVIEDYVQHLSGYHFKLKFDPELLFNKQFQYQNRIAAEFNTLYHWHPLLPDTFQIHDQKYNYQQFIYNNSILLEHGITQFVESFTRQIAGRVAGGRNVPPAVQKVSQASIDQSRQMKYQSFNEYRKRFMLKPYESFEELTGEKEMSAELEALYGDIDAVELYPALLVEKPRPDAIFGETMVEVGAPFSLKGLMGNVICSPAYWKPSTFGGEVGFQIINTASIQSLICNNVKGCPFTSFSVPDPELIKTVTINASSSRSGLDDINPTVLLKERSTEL

[7] = target: Prostaglandin G/H synthase 1 (Homo sapiens, UniProt P23219); test: Inhibition of COX1 by radioimmunoassay method
Chain of Prostaglandin G/H synthase 1 (P23219 whole entry): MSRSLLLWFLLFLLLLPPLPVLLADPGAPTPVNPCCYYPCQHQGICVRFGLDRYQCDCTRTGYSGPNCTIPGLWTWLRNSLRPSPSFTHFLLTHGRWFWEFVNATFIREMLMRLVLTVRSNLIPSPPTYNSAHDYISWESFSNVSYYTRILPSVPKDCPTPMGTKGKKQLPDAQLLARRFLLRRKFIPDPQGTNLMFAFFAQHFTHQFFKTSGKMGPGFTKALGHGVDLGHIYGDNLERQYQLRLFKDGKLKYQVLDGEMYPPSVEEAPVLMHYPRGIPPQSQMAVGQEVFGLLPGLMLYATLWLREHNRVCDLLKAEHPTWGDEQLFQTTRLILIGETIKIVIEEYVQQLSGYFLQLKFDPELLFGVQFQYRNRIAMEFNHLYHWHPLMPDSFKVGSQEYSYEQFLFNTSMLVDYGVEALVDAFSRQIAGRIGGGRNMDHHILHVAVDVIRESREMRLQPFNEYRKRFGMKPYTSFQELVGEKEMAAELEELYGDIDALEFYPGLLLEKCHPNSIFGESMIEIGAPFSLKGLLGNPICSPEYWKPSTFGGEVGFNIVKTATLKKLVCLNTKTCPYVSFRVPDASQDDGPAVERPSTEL

Compound | IC50 [1] [µM] | IC50 [2] [µM] | IC50 [3] [µM] | IC50 [4] [µM] | MIC [5] [µM] | IC50 [6] [µM] | IC50 [7] [µM]
Cc1c(O)cc2c(c1O)C(=O)C[C@@H](c1ccccc1)O2 | > 74 | > 74 | > 185 | > 74 | > 741 | – | –
COc1cc(CCc2ccccc2O)cc(OC)c1 | > 77.5 | > 77.5 | 49.6 | > 77.5 | 194 (≈ 50 µg/mL) | – | –
COc1cc(CCc2ccccc2O)c(O)c(OC)c1 | > 72.9 | > 72.9 | > 182 | > 72.9 | 91.2 (≈ 25 µg/mL) | – | –
COc1cc(O)cc(CCc2ccccc2)c1 | 72.3 | 51.7 | 68.4 | > 87.7 | 219 (≈ 50 µg/mL) | – | –
C[C@@H]1[C@H](O)[C@@H](C)/C=C/C=C/C=C/C=C/C=C/C=C/C=C/[C@H](O[C@@H]2O[C@H](C)[C@@H](O)[C@H](N)[C@@H]2O)C[C@@H]2O[C@](O)(C[C@@H](O)C[C@@H](O)[C@H](O)CC[C@@H](O)C[C@@H](O)CC(=O)O[C@H]1C)C[C@H](O)[C@H]2C(=O)O [AMPHOTERICIN B] | – | – | 0.04 | – | – | – | –
C[C@H]1[C@@H](O)O[C@@H]2O[C@@]3(C)CC[C@H]4[C@H](C)CC[C@@H]1[C@@]24OO3 [ARTENIMOL] | – | – | – | 0.0042 | – | – | –
COc1cc(O)cc(CCc2ccccc2O)c1 [BATATASIN IV] | > 81.8 | > 81.8 | > 205 | > 81.8 | 205 (≈ 50 µg/mL) | > 40.9 | > 40.9
COc1cc(OC)c(O)c([C@@H]2Cc3ccccc3O2)c1 [BAUHIBENZOFURIN A] | > 73.5 | > 73.5 | 130 | > 73.5 | 368 (≈ 100 µg/mL) | – | –
COc1cc(CCc2ccccc2O)cc(O)c1C [BAUHINOL E] | > 77.5 | > 77.5 | > 194 | > 77.5 | 194 (≈ 50 µg/mL) | – | –
COc1cc2c(c(O)c1C)Oc1cccc(O)c1CC2 [BAUHINOXEPIN C] | 32.3 | 44.8 | 79.4 | > 73.5 | 184 (≈ 50 µg/mL) | – | –
COc1c(C)c(O)cc2c1Oc1cccc(O)c1CC2 [BAUHINOXEPIN D] | 45.5 | 41.5 | > 184 | > 73.5 | 184 (≈ 50 µg/mL) | – | –
COc1c(C)c(OC)c2c(c1O)CCc1c(O)cccc1O2 [BAUHINOXEPIN E] | > 66.2 | > 66.2 | > 166 | > 66.2 | 331 (≈ 100 µg/mL) | > 33.1 | > 33.1
COc1c(O)c(C)c(OC)c2c1CCc1c(O)cccc1O2 [BAUHINOXEPIN F] | 27.4 | 29.4 | 77.8 | > 66.2 | 662 (≈ 200 µg/mL) | 6.9 | > 33.1
COc1c(C)c(O)cc2c1Oc1ccccc1C(O)C2 (configuration not stated) [BAUHINOXEPIN G] | > 73.5 | > 73.5 | > 184 | > 73.5 | 91.9 (≈ 25 µg/mL) | – | –
COC1=C(C)C(=O)C2=C(CCc3c(O)cccc3O2)C1=O [BAUHINOXEPIN H] | 11.5 | 15.7 | > 175 | – | 87.4 (≈ 25 µg/mL) | > 34.9 | > 34.9
COC1=C(C)C(=O)C2=C(CCc3cc(O)ccc3O2)C1=O [BAUHINOXEPIN I] | 41.9 | 38.8 | > 175 | 10.5 | 175 (≈ 50 µg/mL) | 10.1 | > 34.9
COC1=CC(=O)C2=C(CCc3ccccc3O2)C1=O [BAUHINOXEPIN J] | 12.1 | 10.5 | > 195 | 5.8 | 24.4 (≈ 6.25 µg/mL) | – | –
Cc1c(O)c(C)c2c(c1O)C(=O)C[C@@H](c1ccccc1)O2 [DEMETHOXYMATTEUCINOL] | > 70.4 | > 70.4 | > 176 | 9.5 | > 704 | – | –
Oc1cc(O)cc(CCc2ccccc2)c1 [DIHYDROPINOSYLVIN] | > 93.4 | > 93.4 | > 234 | > 93.4 | 117 (≈ 25 µg/mL) | > 46.7 | > 46.7
Cc1c2ccncc2c(C)c2c1[nH]c1ccccc12 [ELLIPTECINE] | 6.1 | 5.3 | – | – | – | – | –
NNC(=O)c1ccncc1 [ISONIAZID] | – | – | – | – | 0.29 (≈ 0.0398 µg/mL) | – | –
NC[C@H]1O[C@H](O[C@H]2[C@H](O)[C@@H](O[C@H]3O[C@H](CO)[C@@H](O)[C@H](N)[C@H]3O)[C@H](N)C[C@@H]2N)[C@H](O)[C@@H](O)[C@@H]1O [KANAMYCIN SULFATE] | – | – | – | – | 3.43 | – | –

Source: ChEMBL document CHEMBL1139892 (J Nat Prod, 2007)
